A selection: hits, their analogues and other compounds. The true share with any hit is near 2.8%.
NPY Y2 blocker = blocks the human neuropeptide Y Y2 receptor; P49146; NPY-Y2 expressing cells, antagonist mode; inhibition, % at 2.7 µM; 0.99% of 140,000 active; AID 793; in the data active = inhibition above about 17%;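 also: 0% = vehicle with agonist challenge and 100% = reference antagonist with challenge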
PGE2 EP2 inh = EP2 receptor (human) inhibition | C6 glioma cells expressing human EP2, cAMP TR-FRET; cells stimulated with saturating PGE2 | inhibition, % at 25 µM | 0.52% of 260,000 active;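 active = percent inhibition above 40 after rounding to a whole number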;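 also: rat C6 glioma host cells with rolipram phosphodiesterase inhibitor present; the protocol text gives 20 µM as final concentration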
Target sequence (P43116 whole entry, looked up): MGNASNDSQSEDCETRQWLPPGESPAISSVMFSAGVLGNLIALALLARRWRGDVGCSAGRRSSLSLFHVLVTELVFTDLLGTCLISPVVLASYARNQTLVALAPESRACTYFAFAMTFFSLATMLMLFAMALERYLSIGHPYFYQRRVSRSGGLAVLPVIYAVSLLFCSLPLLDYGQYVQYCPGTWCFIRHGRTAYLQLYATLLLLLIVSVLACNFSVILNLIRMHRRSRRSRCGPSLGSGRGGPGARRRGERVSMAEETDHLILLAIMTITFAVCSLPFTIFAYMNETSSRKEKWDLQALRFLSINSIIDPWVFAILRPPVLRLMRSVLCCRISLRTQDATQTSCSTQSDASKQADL
EP2 modulator = modulates human prostaglandin E2 receptor EP2 signaling | AID 940 | induction, % at 25 µM | EP2-expressing cells, cAMP HTRF FRET, PGE2 co-stimulation | 0.83% of 260,000 active | P43116;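 active = compounds whose cAMP rise, as percent of the full-agonist control response, exceeds 60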;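 also: rat C6 glioma line stably carrying human EP2 under a CMV promoter; the protocol text gives 20 µM as final concentration; 100% = response of wells given 1 µM PGE2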
NPY Y1 blocker = antagonists of human neuropeptide Y receptor Y1; AID 1040; P25929; HEK293-CNG Y1 cells, membrane potential fluorescence; NPY at EC95, then isoproterenol; 1% of 200,000 active; inhibition, % at 3.6 µM;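 active = inhibition above the campaign mean inhibition of all tested compounds plus 3 SD, cut at about 20% in these data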;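 also: 0% = DMSO wells given NPY plus isoproterenol and 100% = isoproterenol alone without NPY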
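Material: Y1- and CNG-channel-expressing HEK293 cells / Probe or stimulus: NPY 25 nM then isoproterenol 1 µM plus Ro 20-1724 25 µM / Doses: 3.6 µM single dose, DMSO 0.4% / Schedule: compound incubation 1 h at room temperature, readout 45 min post-stimulation / Signal: membrane potential fluorescence / Benchmarks: isoproterenol-only wells as full block versus NPY-plus-isoproterenol wells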
NPY1 pot ag = potentiators or agonists of human neuropeptide Y receptor Y1; NPY-Y1 expressing cells, potentiator/agonist activation; activation, % at 3.6 µM; P25929; 0.37% of 220,000 active; AID 1304; in the data active = activation above about 33%, passing the limit was not always enough;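 also: cells stimulated with NPY at EC10 then isoproterenol at EC100; 0% = low agonist plus stimulus and 100% = saturating agonist plus stimulus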
NPY2 pot ag = potentiates or activates human NPY-Y2 receptor. P49146. cells expressing NPY-Y2, potentiator/agonist read-out. activation, % at 3.6 µM. 0.45% of 220,000 active. AID 1359; in the data active = activation above about 27%;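 also: cells stimulated with NPY near EC25 plus isoproterenol at EC100; 0% = vehicle plus submaximal agonist and 100% = vehicle plus saturating agonist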
EP2 cAMP induct = human EP2 receptor cAMP induction, negative in counter-screens. shares compounds with EP2 modulator. C6 glioma EP2 cells, cAMP HTRF induction; plus low (about EC15) PGE2 agonist. calls only at 20 µM (by protocol). 47% of 1,300 active. AID 1080;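 active = cAMP induction above 50% in the main assay while under 30% in all four parallel counter assays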;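 also: rat C6 glioma cells stably expressing human EP2 receptor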
Active calls of the source: *.

Screening Cc1cc(NC(=O)c2cc(-c3ccco3)on2)n(-c2ccccc2)n1 returned NPY Y2 blocker 0, PGE2 EP2 inh 1, EP2 modulator 1, NPY Y1 blocker 3, NPY1 pot ag 2 and NPY2 pot ag 11.
`CC(=O)c1ccc(N=Nc2ccc(C)cc2)cc1` gave PGE2 EP2 inh 2, EP2 modulator -23, NPY Y1 blocker -3, NPY1 pot ag 2 and NPY2 pot ag -6.
Screening COC(=O)c1ccc(-n2nc(C(F)(F)F)c3c2-c2ccoc2CC3)cc1 returned NPY Y2 blocker 6, PGE2 EP2 inh 10, EP2 modulator 72*, NPY Y1 blocker 18, NPY1 pot ag -25, NPY2 pot ag -8 and EP2 cAMP induct inactive.
`C=CCn1c(SCC(N)=O)nc(C)cc1=O` gave NPY Y2 blocker 0, PGE2 EP2 inh 12, EP2 modulator 68*, NPY Y1 blocker 3, NPY1 pot ag 24, NPY2 pot ag -11 and EP2 cAMP induct inactive.
`Cc1ccc(S(=O)(=O)N(Cc2ccco2)Cc2cc3cc(C)c(C)cc3[nH]c2=O)cc1` gave PGE2 EP2 inh 9 and EP2 modulator -49.
`CCNC(=S)N(Cc1ccc(Cl)cc1)Cc1cc2cc3c(cc2[nH]c1=O)OCCO3` gave PGE2 EP2 inh 19 and EP2 modulator -22.
For Cc1ccccc1-n1c(SCC(=O)N2CCCC2)nnc1-c1ccccn1 the results were NPY Y2 blocker 0, PGE2 EP2 inh 11, EP2 modulator 66*, NPY Y1 blocker 3, NPY1 pot ag 14, NPY2 pot ag 7 and EP2 cAMP induct inactive.
For COc1ccccc1C1(NC(=O)Cn2cnc3ccccc32)CCCC1 the results were PGE2 EP2 inh 4 and EP2 modulator -30.
O=c1c2c(nc3n1CCCCC3)-c1ccccc1CC21CCCCC1 was read as NPY Y2 blocker 3, PGE2 EP2 inh 6, EP2 modulator 66*, NPY Y1 blocker -1, NPY1 pot ag -4, NPY2 pot ag -17 and EP2 cAMP induct active.
`CC1(C)CCc2c([nH]c3ccccc3c2=O)O1` gave PGE2 EP2 inh 19, EP2 modulator 2, NPY Y1 blocker 4, NPY1 pot ag -2 and NPY2 pot ag 5.
`Cc1cc2ccc(C)c(C)c2nc1SCC(=O)Nc1ccc2c(c1)OCO2` gave PGE2 EP2 inh 9 and EP2 modulator 15.
CC(C)c1nn2c(N)c(/C=C3\C=Nc4ccccc43)c(=O)nc2s1 was read as PGE2 EP2 inh 2, EP2 modulator 4, NPY1 pot ag 9 and NPY2 pot ag 11.
Screening O=C1COc2ccccc2N1Cc1ccccc1Cl returned NPY Y2 blocker 2, PGE2 EP2 inh 7, EP2 modulator 68*, NPY Y1 blocker 6, NPY1 pot ag -2, NPY2 pot ag 2 and EP2 cAMP induct inactive.
`CCSC1=N/C(=C\c2ccccc2)C(=O)N1c1ccc(OC)cc1` gave PGE2 EP2 inh 6, EP2 modulator 79*, NPY Y1 blocker 4, NPY1 pot ag 10, NPY2 pot ag 9 and EP2 cAMP induct active.
`FC(F)(F)c1cc(-c2ccccc2)nc2nc(N3CCOCC3)sc12` gave PGE2 EP2 inh 10, EP2 modulator 67*, NPY Y1 blocker 5, NPY1 pot ag -22, NPY2 pot ag 3 and EP2 cAMP induct active.
For C=C[C@@](C)(O)CCC1C(=C)C[C@H](O)C2C(C)(C)CCCC12C (some centres undefined) the results were PGE2 EP2 inh 10, EP2 modulator 79* and EP2 cAMP induct active.
Screening Cc1cc(S(=O)(=O)N2CCN(c3ccccc3C)CC2)ccc1F returned NPY Y2 blocker 13, PGE2 EP2 inh 16, EP2 modulator -22, NPY Y1 blocker 8, NPY1 pot ag -22 and NPY2 pot ag -12.
Cn1c(=O)c2c(nc(SCC(=O)N3CCc4ccccc4C3)n2C)n(C)c1=O was read as NPY Y2 blocker 0, PGE2 EP2 inh 8, EP2 modulator 82*, NPY Y1 blocker -1, NPY1 pot ag -18, NPY2 pot ag 15 and EP2 cAMP induct inactive.
Screening CCCn1c(SCC(=O)Nc2ccc(C)c(Cl)c2)nnc1-c1ccco1 returned PGE2 EP2 inh 13 and EP2 modulator -8.
`O=C(c1cc(-c2ccccn2)nc2ccc(Br)cc12)N1CCc2ccccc2C1` gave NPY Y2 blocker 0, EP2 modulator 66*, NPY Y1 blocker 5, NPY1 pot ag -4, NPY2 pot ag -4 and EP2 cAMP induct inactive.
For CC1(c2cc([N+](=O)[O-])cc([N+](=O)[O-])c2)CC(C)(C)N(C(=O)c2ccccc2)c2ccccc21 (centres undefined) the results were NPY Y2 blocker -1, PGE2 EP2 inh 10, EP2 modulator 74*, NPY Y1 blocker -3, NPY1 pot ag 14, NPY2 pot ag 17 and EP2 cAMP induct inactive.
Screening Cc1ccc(-n2nc3c(c2NC(=O)C(C)(C)C)CSC3)c(C)c1 returned NPY Y2 blocker 5, PGE2 EP2 inh 9, EP2 modulator 36, NPY Y1 blocker -1, NPY1 pot ag 13 and NPY2 pot ag 0.
O=C(Nc1ccc([N+](=O)[O-])cc1)Nc1ccc(Cl)cc1F was read as PGE2 EP2 inh 13, EP2 modulator -53, NPY Y1 blocker -3, NPY1 pot ag 8 and NPY2 pot ag 12.
O=C(c1cc2sccc2n1Cc1ccccc1)N1CCCc2ccccc21 was read as NPY Y2 blocker 1, PGE2 EP2 inh 4, EP2 modulator 69*, NPY Y1 blocker 13, NPY1 pot ag -31, NPY2 pot ag -12 and EP2 cAMP induct active.
O=C(C1CC1)N1CCCc2cc(C(O)CN3CCN(c4ccc(F)cc4)CC3)ccc21 (centres undefined) was read as PGE2 EP2 inh 6 and EP2 modulator 12.
`CCOC(=O)c1c(NC(=O)c2cccs2)sc2c1CCCC2` gave NPY Y2 blocker 3, PGE2 EP2 inh 18, EP2 modulator 56, NPY Y1 blocker 1, NPY1 pot ag -19, NPY2 pot ag -14 and EP2 cAMP induct inactive.
For O=C(Nc1ccc2c(c1)OCO2)c1cccc2c1C(=O)N(C1CCCCC1)C2 the results were PGE2 EP2 inh 3, EP2 modulator 71*, NPY Y1 blocker -3, NPY1 pot ag 6, NPY2 pot ag -3 and EP2 cAMP induct active.
For COc1ccc(N2CCN(C(=O)CSc3nnc4c5c6c(sc5ncn34)CCCC6)CC2)cc1 the results were PGE2 EP2 inh 10 and EP2 modulator 19.
For CCOc1ccc(N2CC(C(=O)OCC(=O)Nc3ccccc3)CC2=O)cc1 (centres undefined) the results were PGE2 EP2 inh 7 and EP2 modulator -51.
